Source: ChEMBL document CHEMBL1221342, “Synthesis and in vitro antitumor activity of new 4,5-dihydropyrazole derivatives” (Bioorg Med Chem, 2010)

Key:
NCI-H322M = test: Growth inhibition of human NCI-H322M cells after 48 hrs by SRB assay; format: functional
How it was run: (§1)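 NCI 60-cell-line screen. Cells grown in RPMI1640 with 5% fetal calf serum and 2 mM L-glutamine, with inoculum density set by cell line. Preincubated 24 h, then given compound in DMSO at 10^-4 to 10^-8 M (five 10-fold steps) for 48 h continuous exposure. Growth measured by SRB protein assay. GI50, TGI and LC50 reported as –log molar.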

SR = test: Growth inhibition of human SR cells after 48 hrs by SRB assay; format: functional; how it was run: as §1
SNB-75 = test: Growth inhibition of human SNB75 cells after 48 hrs by SRB assay; format: functional; conditions: SNB-75, 48 h; how it was run: as §1
MDA-MB-435 = test: Growth inhibition of human MDA-MB-435 cells after 48 hrs by SRB assay; format: functional; conditions: MDA-MB-435, 48 h; how it was run: as §1
HOP-62 = test: Growth inhibition of human HOP62 cells after 48 hrs by SRB assay; format: functional; conditions: HOP-62, 48 h; how it was run: as §1
UACC-62 = test: Growth inhibition of human UACC62 cells after 48 hrs by SRB assay; format: functional; conditions: UACC-62, 48 h; how it was run: as §1
SF-295 = test: Growth inhibition of human SF295 cells after 48 hrs by SRB assay; format: functional; conditions: SF-295, 48 h; how it was run: as §1
COLO 205 = test: Growth inhibition of human COLO205 cells after 48 hrs by SRB assay; format: functional; conditions: COLO 205, 48 h; how it was run: as §1
SF-539 = test: Growth inhibition of human SF539 cells after 48 hrs by SRB assay; format: functional; conditions: SF-539, 48 h; how it was run: as §1
OVCAR-4 = test: Growth inhibition of human OVCAR4 cells after 48 hrs by SRB assay; format: functional; conditions: OVCAR-4, 48 h; how it was run: as §1
OVCAR-8 = test: Growth inhibition of human OVCAR8 cells after 48 hrs by SRB assay; format: functional; conditions: OVCAR-8, 48 h; how it was run: as §1
T47D = test: Growth inhibition of human T47D cells after 48 hrs by SRB assay; format: functional; how it was run: as §1
SK-MEL-28 = test: Growth inhibition of human SK-MEL-28 cells after 48 hrs by SRB assay; format: functional; conditions: SK-MEL-28, 48 h; how it was run: as §1
MOLT-4 = test: Growth inhibition of human MOLT4 cells after 48 hrs by SRB assay; format: functional; conditions: MOLT-4, 48 h; how it was run: as §1
SF-268 = test: Growth inhibition of human SF268 cells after 48 hrs by SRB assay; format: functional; conditions: SF-268, 48 h; how it was run: as §1
DU-145 = test: Growth inhibition of human DU145 cells after 48 hrs by SRB assay; format: functional; conditions: DU-145, 48 h; how it was run: as §1
HCT-15 = test: Growth inhibition of human HCT15 cells after 48 hrs by SRB assay; format: functional; conditions: HCT-15, 48 h; how it was run: as §1
HCT-116 = test: Growth inhibition of human HCT116 cells after 48 hrs by SRB assay; format: functional; conditions: HCT-116, 48 h; how it was run: as §1
[1] = Growth inhibition of human […] cells after 48 hrs by SRB assay; format: functional; how it was run: as §1
PC-3 = test: Growth inhibition of human PC3 cells after 48 hrs by SRB assay; format: functional; conditions: PC-3, 48 h; how it was run: as §1
M14 = test: Growth inhibition of human M14 cells after 48 hrs by SRB assay; format: functional; conditions: M14, 48 h; how it was run: as §1
SW-620 = test: Growth inhibition of human SW620 cells after 48 hrs by SRB assay; format: functional; conditions: SW-620, 48 h; how it was run: as §1
MCF7 = test: Growth inhibition of human MCF7 cells after 48 hrs by SRB assay; format: functional; conditions: MCF7, 48 h; how it was run: as §1
SK-OV-3 = test: Growth inhibition of human SKOV3 cells after 48 hrs by SRB assay; format: functional; conditions: SK-OV-3, 48 h; how it was run: as §1
TK-10 = test: Growth inhibition of human TK10 cells after 48 hrs by SRB assay; format: functional; conditions: TK-10, 48 h; how it was run: as §1
Malme-3M = test: Growth inhibition of human MALME-3M cells after 48 hrs by SRB assay; format: functional; how it was run: as §1
U-251 = test: Growth inhibition of human U251 cells after 48 hrs by SRB assay; format: functional; conditions: U-251, 48 h; how it was run: as §1
NCI-H460 = test: Cytotoxicity against human NCI-H460 cells after 72 hrs by SRB assay; format: functional, cell-based; conditions: NCI-H460, 72 h
How it was run: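 NCI-H460 (ATCC) cells seeded in 96-well plates in growth medium. Scalar drug concentrations added 24 h after plating, then 72 h exposure. Surviving cells stained with sulforhodamine B, OD read at 570 nm. IC50 (50% growth inhibition) fitted from dose–response curves. Mean ± SE of at least three independent experiments.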

CAKI-1 = test: Growth inhibition of human Caki1 cells after 48 hrs by SRB assay; format: functional; conditions: CAKI-1, 48 h; how it was run: as §1
UO-31 = test: Growth inhibition of human UO31 cells after 48 hrs by SRB assay; format: functional; conditions: UO-31, 48 h; how it was run: as §1
NCI-H522 = test: Growth inhibition of human NCI-H522 cells after 48 hrs by SRB assay; format: functional; conditions: NCI-H522, 48 h; how it was run: as §1
K562 = test: Growth inhibition of human K562 cells after 48 hrs by SRB assay; format: functional; conditions: K562, 48 h; how it was run: as §1
SK-MEL-2 = test: Growth inhibition of human SK-MEL-2 cells after 48 hrs by SRB assay; format: functional; conditions: SK-MEL-2, 48 h; how it was run: as §1
CCRF-CEM = test: Growth inhibition of human CCRF-CEM cells after 48 hrs by SRB assay; format: functional; how it was run: as §1
SK-MEL-5 = test: Growth inhibition of human SK-MEL-5 cells after 48 hrs by SRB assay; format: functional; conditions: SK-MEL-5, 48 h; how it was run: as §1
BT-549 = test: Growth inhibition of human BT549 cells after 48 hrs by SRB assay; format: functional; conditions: BT-549, 48 h; how it was run: as §1
HT-29 = test: Growth inhibition of human HT-29 cells after 48 hrs by SRB assay; format: functional; conditions: HT-29, 48 h; how it was run: as §1

In the case of CCN(CC)c1ccc(C2=NN(C(C)=O)C(c3cc(OC)c(OC)c(OC)c3)C2)cc1 (configuration not stated), the GI50 (NCI-H322M) is reported as 501 nM, the TGI (NCI-H322M; read-out: pTGI (converted)) is reported as 12600 nM and the GI50 (SR) is reported as 63.1 nM. The TGI (SR; read-out: pTGI (converted)) was 631 nM, the GI50 (SNB-75) was 251 nM and the TGI (SNB-75; read-out: pTGI (converted)) was 631 nM. It also gave a GI50 (MDA-MB-435) of 158 nM, a TGI (MDA-MB-435; read-out: pTGI (converted)) of 398 nM and a GI50 (HOP-62) of 1580 nM. It also gave a TGI (HOP-62; read-out: pTGI (converted)) of 25100 nM, a GI50 (UACC-62) of 316 nM and a TGI (UACC-62; read-out: pTGI (converted)) of 12600 nM. For the same compound, the GI50 (SF-295) was 200 nM, the TGI (SF-295; read-out: pTGI (converted)) was 631 nM and the GI50 (COLO 205) was 316 nM. For the same compound, the TGI (COLO 205; read-out: pTGI (converted)) was 1260 nM, the GI50 (SF-539) was 316 nM and the TGI (SF-539; read-out: pTGI (converted)) was 631 nM. For the same compound, the GI50 (OVCAR-4) was 631 nM, the TGI (OVCAR-4; read-out: pTGI (converted)) was 25100 nM and the GI50 (OVCAR-8) was 398 nM. The TGI (OVCAR-8; read-out: pTGI (converted)) was 5010 nM, the GI50 (T47D) was 200 nM and the TGI (T47D; read-out: pTGI (converted)) was 20000 nM. The GI50 (SK-MEL-28) was 794 nM, the TGI (SK-MEL-28; read-out: pTGI (converted)) was 20000 nM and the GI50 (MOLT-4) was 251 nM. It also gave a TGI (MOLT-4; read-out: pTGI (converted)) of 3160 nM, a GI50 (SF-268) of 794 nM and a TGI (SF-268; read-out: pTGI (converted)) of 20000 nM. It also gave a GI50 (DU-145) of 398 nM, a TGI (DU-145; read-out: pTGI (converted)) of 2000 nM and a GI50 (HCT-15) of 398 nM. For the same compound, the GI50 (HCT-116) was 316 nM, the TGI (HCT-116; read-out: pTGI (converted)) was 12600 nM and the GI50 [1] was 158 nM. For the same compound, the TGI ([1]; read-out: pTGI (converted)) was 501 nM, the GI50 (PC-3) was 316 nM and the TGI (PC-3; read-out: pTGI (converted)) was 12600 nM. It also gave a GI50 (M14) of 398 nM, a TGI (M14; read-out: pTGI (converted)) of 3160 nM and a GI50 (SW-620) of 316 nM. The TGI (SW-620; read-out: pTGI (converted)) was 15800 nM, the GI50 (MCF7) was 316 nM and the TGI (MCF7; read-out: pTGI (converted)) was 10000 nM. The GI50 (SK-OV-3) was 398 nM, the TGI (SK-OV-3; read-out: pTGI (converted)) was 15800 nM and the GI50 (TK-10) was 398 nM. For the same compound, the TGI (TK-10; read-out: pTGI (converted)) was 20000 nM, the GI50 (Malme-3M) was 200 nM and the TGI (Malme-3M; read-out: pTGI (converted)) was 25100 nM. The GI50 (U-251) was 398 nM, the TGI (U-251; read-out: pTGI (converted)) was 12600 nM and the IC50 (NCI-H460) was 980 nM. It also gave a GI50 (CAKI-1) of 126 nM, a TGI (CAKI-1; read-out: pTGI (converted)) of 20000 nM and a GI50 (UO-31) of 398 nM. It also gave a TGI (UO-31; read-out: pTGI (converted)) of 15800 nM, a GI50 (NCI-H522) of 398 nM and a TGI (NCI-H522; read-out: pTGI (converted)) of 631 nM. It also gave a GI50 (K562) of 631 nM, a TGI (K562; read-out: pTGI (converted)) greater than 100000 nM and a GI50 (SK-MEL-2) of 501 nM. The TGI (SK-MEL-2; read-out: pTGI (converted)) was 39800 nM, the GI50 (CCRF-CEM) was 316 nM and the TGI (CCRF-CEM; read-out: pTGI (converted)) was 1000 nM. For the same compound, the GI50 (SK-MEL-5) was 398 nM, the TGI (SK-MEL-5; read-out: pTGI (converted)) was 3980 nM and the GI50 (BT-549) was 631 nM. The TGI (BT-549; read-out: pTGI (converted)) was 5010 nM, the GI50 (HT-29) was 398 nM and the TGI (HT-29; read-out: pTGI (converted)) was 1580 nM.
